Measurements collected from several papers.
Each line is one published result; the experiments were not run side by side.
Target: Serine/threonine-protein kinase 33 (STK33, Homo sapiens, UniProt Q9BYT3)

The remaining binding of `C=CC(=O)N1CCC(C(=O)NCC(=O)N2CCN(c3nc(-c4cnc(N)nc4C(F)F)nc(N4CCOCC4)n3)CC2)CC1` is reported as 100% (binding, competition with immobilised ligand; 1 µM).
With `CN(C)c1ncc(F)c(-c2cnn3ncccc23)n1` the remaining binding was 100% (binding; 1 µM).
With `COc1cnc(Nc2cccc(S(N)(=O)=O)c2)nc1N1CCN(c2ccccc2)C(=O)C1` the remaining binding was 93% (binding, competition with immobilised ligand; 1 µM).
With `O=C(NCCCN1CCOCC1)c1ccc(Nc2ncc(Cl)c(-c3ccc(Cl)s3)n2)cc1` the remaining binding was 68% (binding, competition with immobilised ligand; 1 µM).
For `CN(c1ccnc(CNc2nc(Nc3ccc4c(c3)CC(=O)N4)ncc2C(F)(F)F)n1)S(C)(=O)=O`, the remaining binding was 15% (cell-free assay, competition with immobilised ligand; 1 µM).
For `O=C(Nc1c[nH]nc1C(=O)NC1CCNCC1)c1cc(F)cc(F)c1`, the remaining binding was 100% (binding, competition with immobilised ligand; 1 µM).
`CNC(=O)[C@@H]1CC[C@@H](n2c(-c3ccc4cnccc4c3)nc3ccc(C(=O)NCc4cccc(C(N)=O)c4)cc32)C1` has a remaining binding of 87% (binding, competition with immobilised ligand; 1 µM).
`C[C@@H]1CCN(c2nccc(-c3cnn4ncccc34)n2)C1` gave a remaining binding of 88% (binding; 1 µM).
`CNC(=O)c1ccccc1Nc1cc(Nc2ccc(N3CCOCC3)cc2OC)ncc1C(F)(F)F` has a remaining binding of < 10% (binding, competition with immobilised ligand; 1 µM).
`CC1=C(C#N)C(c2ccc3c(c2)c(NC(=O)c2ccccc2C)nn3C)C(C#N)=C(C)N1` gave a remaining binding of 100% (cell-free assay, competition with immobilised ligand; 1 µM).
The remaining binding of `CN(c1nccc(-c2cnn3ncccc23)n1)C1CC1` is reported as 100% (binding; 1 µM).
`CC(=O)N1CCC(c2ccc(C(=O)NC3=NCCN3)cc2C(F)(F)F)CC1` gave a remaining binding of 100% (cell-free assay, competition with immobilised ligand; 1 µM).
With `CN(CCCC(F)(F)F)c1nccc(-c2cnn3ncccc23)n1` the remaining binding was 100% (binding; 1 µM).
The remaining binding of `O=C(c1ccc(Nc2ncc(Cl)c(-c3cc4ccccc4s3)n2)cc1)N1CCC(N2CCCC2)CC1` is reported as 38% (binding, competition with immobilised ligand; 1 µM).
`CC1CCCN1c1nccc(-c2cnn3ncccc23)n1` (stereo not shown) gave a remaining binding of 100% (binding; 1 µM).
The remaining binding of `CO[C@@H](C)c1c(Nc2ccc([C@H](N(C)C(=O)C3CCS(=O)(=O)CC3)C(F)(F)F)cc2)cnc2cc(Cl)nn12` is reported as 51% (cell-free assay, competition with immobilised ligand; 1 µM).
`O=C(c1ccc(Nc2ncc(Cl)c(-c3ccc(Cl)s3)n2)cc1)N1CCC(N2CCCC2)CC1` has a remaining binding of 56% (binding, competition with immobilised ligand; 1 µM).
`CCCCN(CCCC)C(=O)CN1C[C@@H](c2cc(OC)c3c(c2)OCO3)[C@H](C(=O)O)[C@H]1CC(C)(C)CCC` gave a remaining binding of 100% (cell-free assay, competition with immobilised ligand; 1 µM).
With `N[C@H]1CCN(c2nccc(-c3cnn4ncccc34)n2)C1` the remaining binding was 0% (binding; 1 µM).
For `FC(F)(F)Oc1cccc(-c2cnc3ccc(-c4ccncc4)nn23)c1`, the remaining binding was 72% (binding, competition with immobilised ligand; 5 µM).
The remaining binding of `O=C(Nc1ccc(Oc2ccc(F)cc2)cc1)N1CCc2ncccc2[C@H]1c1ccc(F)cc1` is reported as 50% (cell-free assay, competition with immobilised ligand; 1 µM).
The remaining binding of `CN(C)c1nccc(-c2cnn3ncccc23)n1` is reported as 75% (binding; 1 µM).
